Assay results reported in ChEMBL document CHEMBL1151226, “New bioactive prenylflavonoids and dibenzocycloheptene derivative from roots of Dendrolobium lanceolatum” (J Nat Prod, 2004).
In brackets after ≈: the same amount, converted by molar mass. Activity calls are given as the source filed them. The calls are words filed in the database; no cut-off is given here.

Columns and labels:
Plasmodium falciparum [1] = experiment: Antiplasmodial activity against multidrug-resistant Plasmodium falciparum K1 at 20 ug/ml as [3H]hypoxanthine uptake; type: functional, organism-based
[2] = test system: Mycobacterium tuberculosis; experiment: Antimycobacterial activity against Mycobacterium tuberculosis H37Ra by alamar blue assay; type: functional
Method in brief: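 M. tuberculosis H37Ra tested in the Microplate Alamar Blue Assay (MABA). Isoniazid and kanamycin sulfate were the reference drugs.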

KB [3] = experiment: Cytotoxicity against human KB cells at 20 ug/ml; type: functional, cell-based
BC = experiment: Cytotoxicity against human BC cells at 20 ug/ml; type: functional, cell-based
NCI-H187 [4] = experiment: Cytotoxicity against human NCI-H187 cells at 20 ug/ml; type: functional, cell-based
Plasmodium falciparum [5] = experiment: Antiplasmodial activity against multidrug-resistant Plasmodium falciparum K1 as [3H]hypoxanthine uptake; type: functional, organism-based
Method in brief: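 P. falciparum K1 (multidrug-resistant) maintained in culture by the Trager–Jensen method. Microculture radioisotope technique, with growth read as in vitro [3H]-hypoxanthine uptake by the parasites. IC50 is the concentration giving 50% reduction in parasite growth. Artemisinin was the reference standard.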

NCI-H187 [6] = experiment: Cytotoxicity against human NCI-H187 cells; type: functional, cell-based
Method in brief: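 Human small cell lung cancer NCI-H187 cell line, assayed by the colorimetric method of Skehan and co-workers. Ellipticine served as the reference substance.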

KB [7] = experiment: Cytotoxicity against human KB cells; type: functional, cell-based
Method in brief: (§1)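 Human epidermoid carcinoma (KB) and human breast cancer (BC) cell lines assessed by a colorimetric cytotoxicity method following Skehan and co-workers. Ellipticine was the reference substance.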

[8] = Cytotoxicity against human BC cells; type: functional, cell-based; method in brief: as §1

COc1cc2c(cc1O)-c1cc(O)c(OC)c(OC)c1C=CC2
Activity (Plasmodium falciparum [1]): inactive | MIC [2]: 50 µg/mL (≈ 159 µM) | Activity (KB [3]): inactive | Activity (BC): inactive | Activity (NCI-H187 [4]): inactive

NNC(=O)c1ccncc1 [ISONIAZID]
MIC [2]: 0.04 µg/mL (≈ 0.292 µM)

COc1ccc([C@@H]2CC(=O)c3c(O)cc(O)c(CC=C(C)C)c3O2)c(CC=C(C)C)c1O
IC50 (Plasmodium falciparum [5]): 3.3 µg/mL (≈ 7.53 µM) | MIC [2]: 12.5 µg/mL (≈ 28.5 µM) | Activity (KB [3]): inactive | Activity (BC): inactive | IC50 (NCI-H187 [6]): 8.1 µg/mL (≈ 18.5 µM)

Cc1c2ccncc2c(C)c2c1[nH]c1ccccc12 [ELLIPTECINE]
IC50 (KB [7]): 0.4 µg/mL (≈ 1.62 µM) | IC50 [8]: 0.4 µg/mL (≈ 1.62 µM) | IC50 (NCI-H187 [6]): 0.4 µg/mL (≈ 1.62 µM)

CC1(C)C=Cc2c(ccc3c2O[C@H](c2ccc(O)cc2)CC3)O1
Activity (Plasmodium falciparum [1]): inactive | MIC [2]: 25 µg/mL (≈ 81.1 µM) | Activity (KB [3]): inactive | Activity (BC): inactive | Activity (NCI-H187 [4]): inactive

CC(C)=CCc1c([C@@H]2CC(=O)c3c(O)cc(O)c(CC=C(C)C)c3O2)cc2c(c1O)OC(C)(C)C=C2
IC50 (Plasmodium falciparum [5]): 2.6 µg/mL (≈ 5.3 µM) | MIC [2]: 6.3 µg/mL (≈ 12.8 µM) | IC50 (KB [7]): 1.2 µg/mL (≈ 2.45 µM) | IC50 [8]: 1.7 µg/mL (≈ 3.47 µM) | IC50 (NCI-H187 [6]): 0.6 µg/mL (≈ 1.22 µM)

COc1cc2c(c(CC=C(C)C)c1O)O[C@H](c1ccc(O)c(O)c1CC=C(C)C)CC2
IC50 (Plasmodium falciparum [5]): 3.1 µg/mL (≈ 7.3 µM) | MIC [2]: 25 µg/mL (≈ 58.9 µM) | Activity (KB [3]): inactive | Activity (BC): inactive | Activity (NCI-H187 [4]): inactive

NC[C@H]1O[C@H](O[C@H]2[C@H](O)[C@@H](O[C@H]3O[C@H](CO)[C@@H](O)[C@H](N)[C@H]3O)[C@H](N)C[C@@H]2N)[C@H](O)[C@@H](O)[C@@H]1O.O=S(=O)(O)O [KANAMYCIN SULFATE]
MIC [2]: 2 µg/mL

C[C@@H]1CC[C@H]2[C@@H](C)C(=O)O[C@@H]3O[C@@]4(C)CC[C@@H]1[C@]32OO4 [ARTEMISININ]
IC50 (Plasmodium falciparum [5]): 0.001 µg/mL (≈ 0.00354 µM)
